The species named for data set [1] is Rattus norvegicus. The data set is described as follows: Compound was tested for the subacute single dose from the toxicity studies in rats. Type of data set: organism-based. The following applies: in vivo.
The test system of data set [2] is Mus musculus. Kind of data set: Compound was tested for its efficacy against L1210 / cisplatin Leukemia in mice at a dose of 5 mg/kg through intraperitoneal route.(Treatment schedule day is 1,5,9). The arrangement: dose 5 mg/kg. The class given is functional, organism-based. The procedure, abridged:
(§1)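 L1210/cisplatin cells (NCI repository) passaged weekly ip in BDF1 mice. Groups of six B6D2F1 mice, 20-25 g, inoculated ip with 10^6 cells on day 0, then given liposomal Pt (DMPC:DMPG 7:3 multilamellar vesicles in 0.9% NaCl) or cisplatin ip on days 1, 5 and 9. Read-out %T/C = median survival treated/control ×100; study ended day 60; average of two experiments.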

Data set [3] concerns Mus musculus. Kind of data set: Compound was tested for its efficacy against L1210 Leukemia in mice at a dose of 5 mg/kg through intraperitoneal route.(Treatment schedule day is 1,5,9). The class given is functional, organism-based. The arrangement: dose 5 mg/kg.
The subject of data set [4] is Mus musculus. The data set is described as follows: Compound was tested for its efficacy against L1210 Leukemia in mice at a dose of 25 mg/kg through intraperitoneal route.(Treatment schedule day is 1). Type of data set: functional, organism-based. The arrangement: dose 25 mg/kg. The procedure, abridged: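 Six B6D2F1 mice per group, 20-25 g, inoculated ip with 10^6 L1210/0 cells on day 0. A single ip dose of liposomal Pt (DMPC:DMPG 7:3 multilamellar vesicles in 0.9% NaCl) was given on day 1; doses of 12.5, 25 and 50 mg/kg were tested. %T/C = median survival treated/control ×100; study ended day 60; mean of three experiments.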

Data set [5] deals with Mus musculus. The data set is described as follows: Compound was tested for its efficacy against L1210 / cisplatin Leukemia in mice at a dose of 25 mg/kg through intraperitoneal route.(Treatment schedule day is 1,5,9). The arrangement: dose 25 mg/kg. The class given is functional, organism-based. The procedure, abridged:
as §1

Data set [6] concerns Mus musculus. The data set is described as follows: Compound was tested for its efficacy against L1210 Leukemia in mice at a dose of 25 mg/kg through intraperitoneal route.(Treatment schedule day is 1,5,9). The class given is functional, organism-based. The arrangement: dose 25 mg/kg. An outline of the steps: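 L1210/0 leukemia passaged weekly ip in BDF1 mice. Six B6D2F1 mice per group (20-25 g) received 10^6 cells ip on day 0. Liposomal Pt (DMPC:DMPG 7:3 MLVs in 0.9% NaCl) or cisplatin was given ip on days 1, 5, 9; doses tested 12.5, 25, 50 mg/kg. Optimal dose is the highest %T/C without toxic deaths. %T/C is from median survival; study ended day 60; average of two experiments.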

The species entered for data set [7] is Rattus norvegicus. The data set is described as follows: Compound was tested for the subacute single dose from the toxicity studies in rats. The class given is organism-based. The note with it: in vivo.

With CISPLATIN [listing 1 of 2 here], in the data set listed under Rattus norvegicus [1], the LD50 (in general, the dose expected to kill half of the subjects tested) was found to be 17.5 mg/kg.
With CISPLATIN [listing 2 of 2 here], the T/C (usually the result in the treated group divided by that in the control group, in per cent) in the data set on Mus musculus [2] was 112%; in the data set with Mus musculus [3] it was 220%; in the data set on Mus musculus [4], 175%.
Substance “Liposomal preparation of (ttans-(R,R)-dach)Pt complex containing isomeric mixture of neodecanoic acid (L-NDDP) [listing 1 of 2 here]” registered an LD50 in the data set listed under Rattus norvegicus [1] of 54 mg/kg.
Consider “Liposomal preparation of (ttans-(R,R)-dach)Pt complex containing isomeric mixture of neodecanoic acid (L-NDDP) [listing 2 of 2 here]”, for which the T/C with Mus musculus [5] amounted to 200%; in the data set on Mus musculus [4] it was 187%; with Mus musculus [6] it was 312%.
The substance “Pt (2,2-diethyl-4-methylpentanoato)2((R,R)-dach) [listing 1 of 2 here]” displayed an LD50 in the data set listed under Rattus norvegicus [1] of 62.3 mg/kg.
Take “Pt (2,2-diethyl-4-methylpentanoato)2((R,R)-dach) [listing 2 of 2 here]”: the values for the T/C with Mus musculus [5], with Mus musculus [4] and in the data set with Mus musculus [6] were 185%, 225% and 257%, respectively.
On to “Pt (2,2-diethyl-4-methylpentanoato)2((S,S)-dach) [listing 1 of 2 here]”, for which the LD50 in the data set listed under Rattus norvegicus [7] was found to be 81 mg/kg.
The substance “Pt (2,2-diethyl-4-methylpentanoato)2((S,S)-dach) [listing 2 of 2 here]” had a T/C with Mus musculus [4] of 160%.
Turning to “Pt (2,2-diethylhexanoato)2((R,R)-dach) [listing 1 of 2 here]”, the 50% lethal dose (LD50) in the data set listed under Rattus norvegicus [1] was 80.8 mg/kg.
Consider “Pt (2,2-diethylhexanoato)2((R,R)-dach) [listing 2 of 2 here]”, for which the T/C with Mus musculus [5] was 231%; in the data set with Mus musculus [4], 253%; with Mus musculus [6] it was 257%.
With “Pt (2,2-diethylhexanoato)2((S,S)-dach) [listing 1 of 2 here]”, the median lethal dose (LD50) in the data set filed under Rattus norvegicus [1] came to 104 mg/kg.
In the case of “Pt (2,2-diethylhexanoato)2((S,S)-dach) [listing 2 of 2 here]”, in the data set on Mus musculus [4], the T/C was 190%.
Still for that read-out and setting: then “Pt (2,2-dimethyl-4-ethylhexanoato)2((R,R)-dach)”, with 212%.
“Pt (2,2-dimethyloctanoato)2((R,R)-dach) [listing 1 of 2 here]” showed an LD50 in the data set filed under Rattus norvegicus [1] of 94.5 mg/kg.
Consider “Pt (2,2-dimethyloctanoato)2((R,R)-dach) [listing 2 of 2 here]”, for which the T/C was found to be 355% with Mus musculus [5], 234% in the data set on Mus musculus [4] and 257% in the data set with Mus musculus [6].
Turning to “Pt (2,2-dimethyloctanoato)2((S,S)-dach) [listing 1 of 2 here]”, the median lethal dose (LD50) in the data set filed under Rattus norvegicus [1] came out at 87 mg/kg.
“Pt (2,2-dimethyloctanoato)2((S,S)-dach) [listing 2 of 2 here]”: the T/C in the data set on Mus musculus [4] worked out at 150%.

Source of the values: ChEMBL document CHEMBL1125870, “Chemical and biological studies on a series of lipid-soluble (trans-(R,R)- and -(S,S)-1,2-diaminocyclohexane)platinum(II) complexes incorporated in liposomes” (J Med Chem, 1991).
